The target of experiment [1] is Protein phosphatase 1A (Rattus norvegicus) (UniProt P20650). The experiment in a line: Inhibition of PP2C alpha.
Experiment [2] shares this target. The experiment in a line: Inhibition of PP2C alpha at 100 uM.
The nature of experiment [3]: Inhibition of PP2A. A digest of the protocol: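 Substrate: DARPP-32 pThr34, from rat DARPP-32 expressed in E. coli as a His-tag fusion and phosphorylated by PKA with γ-32P-ATP. Enzyme: PP2A trimer partially purified from rat brain. Duplicate reactions, 10 min at room temperature, stopped with TCA. Supernatant and pellet 32P counted by Cerenkov.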
Experiment [4] addresses Calcineurin PP2B (Rattus norvegicus). As to the kind of experiment: Inhibition of PP2B.
Experiment [5] is described as follows: Inhibition of PP1. A digest of the protocol:
(§1)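 PP1 catalytic fragment acting on 32P-labeled phosphorylase a, which was made from rabbit muscle phosphorylase b with phosphorylase kinase. Duplicate reactions were started with substrate, run 10 min at room temperature and stopped with TCA. Released 32P measured by Cerenkov counting.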

Experiment [6] is described as follows: Inhibition of PP1 at 100 uM. Summed up: as §1

Active and inactive are the calls of the source. No cut-off for these calls is given here. Bounds are passed on as bounds.

A word on the IC50: it is the midpoint of a concentration-inhibition curve. As usually defined, the inhibition is the share of the control response that was lost under treatment. Higher therefore signals a strong effect.

Protein phosphatase 1A (Rattus norvegicus), sequence (P20650 whole entry, looked up): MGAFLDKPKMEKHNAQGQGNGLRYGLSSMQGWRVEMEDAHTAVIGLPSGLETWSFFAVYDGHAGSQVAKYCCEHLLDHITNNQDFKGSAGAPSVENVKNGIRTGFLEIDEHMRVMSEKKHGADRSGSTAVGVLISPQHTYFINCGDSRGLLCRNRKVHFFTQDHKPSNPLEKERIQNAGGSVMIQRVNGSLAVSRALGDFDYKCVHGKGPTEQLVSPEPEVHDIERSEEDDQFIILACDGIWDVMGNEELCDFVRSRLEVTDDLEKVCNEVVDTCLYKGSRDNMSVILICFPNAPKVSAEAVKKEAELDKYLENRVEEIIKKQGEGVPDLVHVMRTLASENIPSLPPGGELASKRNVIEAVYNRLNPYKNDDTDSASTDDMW

In experiment [1], `C/N=C(N)/N=C(\N)Nc1cc2ccccc2c2ccccc12` came in with an IC50 of 20 µM. The inhibition in experiment [2] was more than 50%.

With `CC1Oc2cc3c(-c4c(O)cc(O)c5c(O)c6c(cc45)OC(C)C(C)C6=O)c(O)cc(O)c3c(O)c2C(=O)C1C` (configuration not stated), the result in experiment [3] was Active.

Take `Ic1ccc2c(c1)N(c1ccccc1)c1cc(Nc3ccc4nc5ccc(I)cc5[n+](-c5ccccc5)c4c3)ccc1N2`: the inhibition in experiment [2] is more than 50%.

`CC1(C)N=C(N)N=C(N)N1c1ccc(CCCCc2ccccc2)cc1`: the IC50 in experiment [3], in experiment [4] and in experiment [5] was 50 µM in each case.

As to `CC(C)CC(N)C(=O)Nc1ccc2ccccc2c1` (configuration not stated), the inhibition in experiment [2] is more than 30%.

Regarding `Cc1cc(N)c2cc(NC(=O)Nc3ccc4nc(C)cc(N)c4c3)ccc2n1`, the outcome in experiment [6] and in experiment [3] was Active. This molecule yielded an inhibition in experiment [2] of more than 30%.

Regarding `CCCCCCCCCCCC1N=C(N)N=C(N)N1c1cccc(Br)c1` (configuration not stated), in experiment [3], the result was Active.

Source of the values: ChEMBL document CHEMBL1138185, “Discovery of protein phosphatase 2C inhibitors by virtual screening” (J Med Chem, 2006).
